How the values were obtained:
[1] = folding enthalpy; higher = less favourable; fluorescence melt of hairpins on a sequencing array, two-state fit; conditions: sodium 0.088 M
Summary of the method: (§1)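 Bootstrapped two-state fits yielded melting temperature and folding enthalpy for library hairpins. Cy3 fluorescence, with annealed Cy3 and quencher oligos, was imaged on a sequenced MiSeq flow cell in 50 mM Na-HEPES pH 8.0, 25 mM NaCl in 2.5 °C steps up to 60 °C, and normalised to pre-quench Cy3 and to control constructs. Four replicates were combined by inverse variance, and fitted temperatures were raised by 9.35 °C to match UV melts.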

[2] = melting temperature; fluorescence melt of hairpins on a sequencing array, two-state fit, raised by 9.35 °C to match UV melts; conditions: sodium 0.088 M
Summary of the method: as §1

GCACTCGGAAACAAGTGC (((((.(....).)))))
folding enthalpy [1]: -29.3 kcal/mol | Tm [2]: 46.3 °C

GCACTCGGAAACGAGCGC ((.((((....)))).))
folding enthalpy [1]: -38.9 kcal/mol | Tm [2]: 55.2 °C

GCACTGACGAAAGTCTGC (((..(((....))))))
folding enthalpy [1]: -14.3 kcal/mol | Tm [2]: 38.1 °C

GCACTGCCGAAAGGCTGC (((..(((....))))))
folding enthalpy [1]: -13.4 kcal/mol | Tm [2]: 44.5 °C

GCACTGCGAAAGCAAAGC ((..(((....)))..))
folding enthalpy [1]: -13.2 kcal/mol | Tm [2]: 37.1 °C

GCACTGCGAAAGCAGAGC ((.((((....)))).))
folding enthalpy [1]: -20.7 kcal/mol | Tm [2]: 65.9 °C

GCACTGCGAAAGCCCTGC (((..((....))..)))
folding enthalpy [1]: -12.5 kcal/mol | Tm [2]: 28.8 °C

GCACTGCGAAAGCCGCGC ((.(.((....)).).))
folding enthalpy [1]: -21 kcal/mol | Tm [2]: 45.4 °C

GCACTGGGAAACCAATGC (((.(((....))).)))
folding enthalpy [1]: -30.1 kcal/mol | Tm [2]: 40.3 °C

GCACTGGGAAACCAGCAC (..((((....))))..)
folding enthalpy [1]: -10.1 kcal/mol | Tm [2]: 27.3 °C

GCACTTCGAAAGAAATGC (((.(((....))).)))
folding enthalpy [1]: -31.3 kcal/mol | Tm [2]: 42.3 °C

GCACTTCGAAAGAACTGC (((.(((....))).)))
folding enthalpy [1]: -22.1 kcal/mol | Tm [2]: 34.4 °C

GCACTTGGAAACAAGCGC ((.((((....)))).))
folding enthalpy [1]: -45 kcal/mol | Tm [2]: 49.5 °C

GCACTTGGAAACAAGTGC (((((((....)))))))
folding enthalpy [1]: -34.6 kcal/mol | Tm [2]: 67.7 °C

GCAGAACCGAAAGGTTGC (((..(((....))))))
folding enthalpy [1]: -17.1 kcal/mol | Tm [2]: 44.5 °C

GCAGAAGCGAAAGCTTGC (((..(((....))))))
folding enthalpy [1]: -16.2 kcal/mol | Tm [2]: 47.2 °C

GCAGAAGGAAACTCCTGC ((((.((....)).))))
folding enthalpy [1]: -20.9 kcal/mol | Tm [2]: 40.1 °C

GCAGACGAAAGTCGATGC ((((((....)))..)))
folding enthalpy [1]: -17.6 kcal/mol | Tm [2]: 45.4 °C

GCAGACGGAAACGTCTAC (.(((((....))))).)
folding enthalpy [1]: -14.1 kcal/mol | Tm [2]: 42.7 °C

GCAGAGCCGAAAGGCTGC (((..(((....))))))
folding enthalpy [1]: -13.8 kcal/mol | Tm [2]: 52.9 °C

GCAGAGCGAAAGCAATGC (((..((....))..)))
folding enthalpy [1]: -21 kcal/mol | Tm [2]: 53.9 °C

GCAGAGCGAAAGCACAGC ((.(.((....)).).))
folding enthalpy [1]: -15.6 kcal/mol | Tm [2]: 42.9 °C

GCAGAGCGAAAGCGCGGC ((.(.((....)).).))
folding enthalpy [1]: -20.9 kcal/mol | Tm [2]: 60.1 °C

GCAGAGCGAAAGCTTAGC ((..(((....)))..))
folding enthalpy [1]: -17.5 kcal/mol | Tm [2]: 41.7 °C

GCAGAGCGAAAGCTTTGC (((.(((....))).)))
folding enthalpy [1]: -53.2 kcal/mol | Tm [2]: 56.1 °C

GCAGAGGCGAAAGCCTGC (((..(((....))))))
folding enthalpy [1]: -14.5 kcal/mol | Tm [2]: 56.7 °C

GCAGAGGGAAACCCCTGC ((((.((....)).))))
folding enthalpy [1]: -33.7 kcal/mol | Tm [2]: 49 °C

GCAGATGCGAAAGCATGC (((..(((....))))))
folding enthalpy [1]: -13.6 kcal/mol | Tm [2]: 47.9 °C

GCAGATGGAAACGTTTGC (((.(.(....).).)))
folding enthalpy [1]: -12.6 kcal/mol | Tm [2]: 28.9 °C

GCAGCACGAAAGTGTTGC (((.(((....))).)))
folding enthalpy [1]: -37.2 kcal/mol | Tm [2]: 60.6 °C

GCAGCAGCGAAAGCTTGC (((..(((....))))))
folding enthalpy [1]: -13.6 kcal/mol | Tm [2]: 43.5 °C

GCAGCAGGAAACTACTGC ((((.((....)).))))
folding enthalpy [1]: -30.5 kcal/mol | Tm [2]: 45.5 °C

GCAGCCCCGAAAGGGTGC (((..(((....))))))
folding enthalpy [1]: -16.5 kcal/mol | Tm [2]: 53.4 °C

GCAGCCCGAAAGGGTGC (((.(((....))))))
folding enthalpy [1]: -20.6 kcal/mol | Tm [2]: 64.4 °C

GCAGCCGAAAGGCCGTGC ((((((....)))..)))
folding enthalpy [1]: -13.3 kcal/mol | Tm [2]: 41.9 °C

GCAGCCGCGAAAGCGTGC (((..(((....))))))
folding enthalpy [1]: -8.84 kcal/mol | Tm [2]: 48.4 °C

GCAGCCGGAAACGGTTGC (((.(((....))).)))
folding enthalpy [1]: -50.1 kcal/mol | Tm [2]: 64.8 °C

GCAGCGACGAAAGTCTGC (((..(((....))))))
folding enthalpy [1]: -16.1 kcal/mol | Tm [2]: 48.3 °C

GCAGCGCGAAAGCATTGC (((..((....))..)))
folding enthalpy [1]: -14 kcal/mol | Tm [2]: 40.9 °C

GCAGCGCGAAAGCCATGC (((..((....))..)))
folding enthalpy [1]: -14.9 kcal/mol | Tm [2]: 45.1 °C

GCAGCGCGAAAGCCCAGC ((.(.((....)).).))
folding enthalpy [1]: -10.9 kcal/mol | Tm [2]: 28.1 °C

GCAGCGCGAAAGCCCTGC ((((.((....)).))))
folding enthalpy [1]: -25.9 kcal/mol | Tm [2]: 60.1 °C

GCAGCGCGAAAGCGCCGC ((.((((....)))).))
folding enthalpy [1]: -15.5 kcal/mol | Tm [2]: 67.4 °C

GCAGCGCGAAAGCGGCGC ((..(((....)))..))
folding enthalpy [1]: -21.6 kcal/mol | Tm [2]: 67.5 °C

GCAGCGCGAAAGCGGGGC ((..(((....)))..))
folding enthalpy [1]: -28 kcal/mol | Tm [2]: 67.2 °C

GCAGCGCGAAAGCGTGGC ((..(((....)))..))
folding enthalpy [1]: -23.1 kcal/mol | Tm [2]: 64.2 °C

GCAGCTCCGAAAGGATGC (((..(((....))))))
folding enthalpy [1]: -16.2 kcal/mol | Tm [2]: 41.5 °C

GCAGCTGCGAAAGCATGC (((..(((....))))))
folding enthalpy [1]: -11.6 kcal/mol | Tm [2]: 45.1 °C

GCAGCTGGAAACAGCTAC (.(((((....))))).)
folding enthalpy [1]: -14 kcal/mol | Tm [2]: 42.1 °C

GCAGCTTCGAAAGAATGC (((..(((....))))))
folding enthalpy [1]: -12.8 kcal/mol | Tm [2]: 29.1 °C

GCAGGACGAAAGTCTGC (((.(((....))))))
folding enthalpy [1]: -31.7 kcal/mol | Tm [2]: 58.4 °C

GCAGGAGAAATCCTGC ((((((....))))))
folding enthalpy [1]: -36.1 kcal/mol | Tm [2]: 61.1 °C

GCAGGCGAAAGCCCCTGC ((((((....)))..)))
folding enthalpy [1]: -15.9 kcal/mol | Tm [2]: 40.6 °C

GCAGGCGAAAGCCGTTGC ((((((....)))..)))
folding enthalpy [1]: -12.6 kcal/mol | Tm [2]: 53.7 °C

GCAGGCGAAAGCCTCTGC ((((((....)))..)))
folding enthalpy [1]: -12 kcal/mol | Tm [2]: 46.7 °C

GCAGGCGAAAGCCTGTGC ((((((....)))..)))
folding enthalpy [1]: -14.2 kcal/mol | Tm [2]: 68.2 °C

GCAGGGAAACCTGC (((((....)))))
folding enthalpy [1]: -28.1 kcal/mol | Tm [2]: 62.7 °C

GCAGGGCCGAAAGGCTGC (((..(((....))))))
folding enthalpy [1]: -14.3 kcal/mol | Tm [2]: 55.3 °C

GCAGGGCGAAAGCACGGC ((.(.((....)).).))
folding enthalpy [1]: -33.9 kcal/mol | Tm [2]: 65 °C

GCAGGGCGAAAGCCAAGC ((..(((....)))..))
folding enthalpy [1]: -17.2 kcal/mol | Tm [2]: 53.4 °C

GCAGGGCGAAAGCCTGC (((.(((....))))))
folding enthalpy [1]: -20.3 kcal/mol | Tm [2]: 68 °C

GCAGGGCGAAAGCGCAGC ((.(.((....)).).))
folding enthalpy [1]: -11.9 kcal/mol | Tm [2]: 54.8 °C

GCAGGGGCGAAAGCCTGC (((..(((....))))))
folding enthalpy [1]: -17.6 kcal/mol | Tm [2]: 53.7 °C

GCAGGTCCGAAAGGATGC (((..(((....))))))
folding enthalpy [1]: -16.6 kcal/mol | Tm [2]: 37.7 °C

GCAGGTCGAAAGACTTGC (((.(((....))).)))
folding enthalpy [1]: -41.2 kcal/mol | Tm [2]: 56.7 °C

GCAGGTGGAAACATCTGC ((((.((....)).))))
folding enthalpy [1]: -37.8 kcal/mol | Tm [2]: 52.9 °C

GCAGGTGGAAACGCTTGC (((.(.(....).).)))
folding enthalpy [1]: -23 kcal/mol | Tm [2]: 46.6 °C

GCAGTACGAAAGTATTGC (((.(((....))).)))
folding enthalpy [1]: -45.2 kcal/mol | Tm [2]: 52.8 °C

GCAGTAGGAAACTACTGC (((((((....)))))))
folding enthalpy [1]: -54 kcal/mol | Tm [2]: 64.6 °C

GCAGTCCGAAAGGAATGC (((.(((....))).)))
folding enthalpy [1]: -38.1 kcal/mol | Tm [2]: 62.1 °C

GCAGTCCGAAAGGAGTGC (((.(((....))).)))
folding enthalpy [1]: -47.7 kcal/mol | Tm [2]: 65.8 °C

GCAGTCCGAAAGGATTGC (((.(((....))).)))
folding enthalpy [1]: -46.3 kcal/mol | Tm [2]: 60.2 °C

GCAGTCGAAAGACACTGC ((((((....)))..)))
folding enthalpy [1]: -18 kcal/mol | Tm [2]: 43.5 °C

GCAGTCGAAAGACCTTGC ((((((....)))..)))
folding enthalpy [1]: -13.3 kcal/mol | Tm [2]: 33.8 °C

GCAGTCGAAAGACTTTGC ((((((....)))..)))
folding enthalpy [1]: -17.7 kcal/mol | Tm [2]: 35.7 °C

GCAGTCGGAAACGACCGC ((.((((....)))).))
folding enthalpy [1]: -27.3 kcal/mol | Tm [2]: 52 °C

GCAGTCGGAAACGATTGC (((.(((....))).)))
folding enthalpy [1]: -43.6 kcal/mol | Tm [2]: 54.4 °C

GCAGTCTCGAAAGAGTGC (((..(((....))))))
folding enthalpy [1]: -25.4 kcal/mol | Tm [2]: 45.8 °C

GCAGTGCGAAAGCATCGC ((..(((....)))..))
folding enthalpy [1]: -14.9 kcal/mol | Tm [2]: 55.2 °C

GCAGTGCGAAAGCCCTGC ((((.((....)).))))
folding enthalpy [1]: -32.8 kcal/mol | Tm [2]: 61.8 °C

GCAGTGCGAAAGCGATGC (((..((....))..)))
folding enthalpy [1]: -30.6 kcal/mol | Tm [2]: 62.4 °C

GCAGTGCGAAAGCTCCGC ((.(.((....)).).))
folding enthalpy [1]: -11.9 kcal/mol | Tm [2]: 47.9 °C

GCAGTGGAAACACTGC ((((((....))))))
folding enthalpy [1]: -32.9 kcal/mol | Tm [2]: 68.5 °C

GCAGTGGCGAAAGCCTGC (((..(((....))))))
folding enthalpy [1]: -19.3 kcal/mol | Tm [2]: 58.3 °C

GCAGTGGGAAACTACTGC (((((.(....).)))))
folding enthalpy [1]: -37.9 kcal/mol | Tm [2]: 54.2 °C

GCAGTTGAAAAACTGC ((((((....))))))
folding enthalpy [1]: -37.8 kcal/mol | Tm [2]: 58.9 °C

GCAGTTGGAAACAACTAC (.(((((....))))).)
folding enthalpy [1]: -17.1 kcal/mol | Tm [2]: 37.5 °C

GCATAAGGAAACTTATGC (((((((....)))))))
folding enthalpy [1]: -39.1 kcal/mol | Tm [2]: 54.7 °C

GCATACCGAAAGGTCTGC (((.(((....))).)))
folding enthalpy [1]: -33.5 kcal/mol | Tm [2]: 51.4 °C

GCATACGAAAGTATGTGC ((((((....)))..)))
folding enthalpy [1]: -23 kcal/mol | Tm [2]: 52.2 °C

GCATACGCGAAAGCGTGC (((..(((....))))))
folding enthalpy [1]: -10.8 kcal/mol | Tm [2]: 48.7 °C
